Measured values pooled from the literature.
Lines come from different studies, so protocols differ.
Effect on: metabolic stability
Host: mouse
Matrix: liver microsomes

| SMILES | concentration | pH | microsomal CLint |
| --- | --- | --- | --- |
| CC1(C)NC(=O)N(c2cccc(C(F)(F)F)n2)C1=O |  |  | < 7 µL/min/mg |
| O=c1c2c([nH]c3cc(OCc4ccc(OC(F)(F)F)cc4)ccc13)CCCC2 | 1 µM | pH 7.4 | 19.7 µL/min/mg |
| CNCCNC(=O)c1cc(C(C)C)nc2c1cnn2C(C)C |  |  | 175 µL/min/mg |
| Cc1[nH]c(C)c(S(=O)(=O)Nc2ccc(C(F)(F)F)c(Cl)c2)c1C(=O)N(C)C |  |  | 179 µL/min/mg |
| O=c1c2c([nH]c3cc(OC(F)(F)F)ccc13)CCCC2 | 1 µM | pH 7.4 | 139 µL/min/mg |
| CC1(C)NC(=O)N(c2ccc(F)c(CC(F)(F)F)c2)C1=O |  |  | < 7 µL/min/mg |
| CC(C)c1cc(C(=O)NCCN)c2cnn(C(C)C)c2n1 |  |  | < 9.6 µL/min/mg |
| CCCCCCCCCCCCCCCC(=O)NCCOC(=O)C[C@@H](CN)CC(C)C | 1 µM | pH 7.4 | 14.6 µL/min/mg |
| COc1ccc(Cn2cc(CO[C@@H]3O[C@H]4[C@H](OC[C@H]4O)[C@H]3O)nn2)cc1 |  |  | < 14.4 µL/min/mg |
| CC1(C)NC(=O)N(c2ccc3c(c2)OC(F)(F)O3)C1=O |  |  | < 7 µL/min/mg |
| Cc1[nH]c(C)c(S(=O)(=O)Nc2ccc(C(F)(F)F)c(Cl)c2)c1C(=O)N1CCC(F)(F)C1 |  |  | 59 µL/min/mg |
| CC1(C)NC(=O)N(c2cc(C(F)(F)F)c(F)cc2C#N)C1=O |  |  | < 7 µL/min/mg |
| CC(C)c1cc(C(=O)NCCN2CCCC2)c2cnn(C(C)C)c2n1 |  |  | 49.1 µL/min/mg |
| CC(C)(C)OC(=O)N1CCC(Oc2ccc3c(=O)c4c(F)cc(Cl)cc4[nH]c3c2)CC1 | 1 µM | pH 7.4 | 12.5 µL/min/mg |
| CC1(C)NC(=O)N(c2ccc(F)c(Br)c2)C1=O |  |  | 8 µL/min/mg |
| O=c1c2c([nH]c3c(Oc4ccc(OC(F)(F)F)cc4)cccc13)CCCC2 | 1 µM | pH 7.4 | 8.33 µL/min/mg |
| Cc1cc(N2C(=O)NC(C)(C)C2=O)cc(C(F)(F)F)n1 |  |  | 19 µL/min/mg |
| CC(C)n1ncc2c(C(=O)NCC3(C)CNC3)cc(C3CC3)nc21 |  |  | < 9.6 µL/min/mg |
| CC(C)(C)OC(=O)N1CCC(Oc2ccc3c(=O)c4c(F)cc(Cl)cc4[nH]c3c2)C1 (stereo not shown) | 1 µM | pH 7.4 | 16.7 µL/min/mg |
